Reference: ChEMBL document CHEMBL4007439, “Design, Synthesis, and Evaluation of a Novel Series of Oxadiazine Gamma Secretase Modulators for Familial Alzheimer's Disease” (J Med Chem, 2017)
In brackets after ≈: the same amount, converted by molar mass. Blank lines part the entries; values can stand above or below the molecule they belong to. Activity calls are given as the source filed them. No cut-off for these calls is given here.

Columns and labels:
[1] = Modulation of gamma-secretase in human H4 cells expressing human APP751 assessed as inhibition of amyloid beta 42 production incubated overnight by sandwich ELISA; assay type: cell-based; conditions: Homo sapiens
How it was run: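 Aβ42 EC50 in H4 cells overexpressing WT human APP751; each value is the average of n > 2 assays, each run in duplicate.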

[2] = Modulation of gamma-secretase (unknown origin); set-up: species or system Homo sapiens
Mus musculus [3] = test: Reduction in amyloid beta 42 levels in mouse brain at 30 mg/kg, po measured at 6 hrs post dose by ELISA; assay type: functional
How it was run: (§1)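 Single oral dose of 30 mg/kg; brain (mouse, rat) and rat CSF Aβ42 and Aβ37 measured 6 h post-dose, expressed relative to vehicle; total and free brain drug levels and brain:plasma ratio taken at the same time.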

[4] = Unbound intrinsic clearance in rat hepatocytes; assay type: ADME, cell-based, Hepatocyte
Mus musculus [5] = test: Reduction in amyloid beta 42 levels in mouse brain at 90 mg/kg, po measured at 6 hrs post dose by ELISA; assay type: functional
How it was run: (§2)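 Mice dosed 90 mg/kg; brain Aβ42 lowering, total brain drug concentration and brain:plasma ratio measured 6 hours post-dose.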

[6] = Ratio of drug level in brain to plasma in mouse at 90 mg/kg, po measured at 6 hrs post dose; assay type: ADME, organism-based; conditions: read-out: BPR; how it was run: as §2
[7] = Total drug uptake in mouse brain at 90 mg/kg, po measured at 6 hrs post dose; assay type: ADME, organism-based; conditions: read-out: Drug uptake; how it was run: as §2
[8] = Aqueous solubility of compound in phosphate buffer at pH 7.4 after 90 mins; assay type: physicochemical
How it was run: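 Kinetic solubility method in pH 7.4 phosphate buffer, incubated 90 min at room temperature.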

[9] = Half life in Cynomolgus monkey at 1 mg/kg, iv; assay type: ADME, organism-based, Macaca fascicularis; conditions: in vivo
How it was run: (§3)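 Intravenous dosing at 1 mg/kg; half-life, steady-state volume of distribution and clearance derived from the i.v. administration.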

[10] = Cmax in Wistar rat at 10 mg/kg, po; assay type: ADME, organism-based; set-up: dose 10 mg/kg, route oral; conditions: in vivo
How it was run: (§4)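 Oral dosing; AUC and Cmax taken from the p.o. administration; bioavailability (%F) calculated from p.o. and i.v. data.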

Cytochrome P450 2C8 = target: T1, Cytochrome P450 2C8 (Homo sapiens, UniProt P10632); test: Inhibition of CYP2C8 (unknown origin); assay type: ADME
T1 sequence (P10632 whole entry): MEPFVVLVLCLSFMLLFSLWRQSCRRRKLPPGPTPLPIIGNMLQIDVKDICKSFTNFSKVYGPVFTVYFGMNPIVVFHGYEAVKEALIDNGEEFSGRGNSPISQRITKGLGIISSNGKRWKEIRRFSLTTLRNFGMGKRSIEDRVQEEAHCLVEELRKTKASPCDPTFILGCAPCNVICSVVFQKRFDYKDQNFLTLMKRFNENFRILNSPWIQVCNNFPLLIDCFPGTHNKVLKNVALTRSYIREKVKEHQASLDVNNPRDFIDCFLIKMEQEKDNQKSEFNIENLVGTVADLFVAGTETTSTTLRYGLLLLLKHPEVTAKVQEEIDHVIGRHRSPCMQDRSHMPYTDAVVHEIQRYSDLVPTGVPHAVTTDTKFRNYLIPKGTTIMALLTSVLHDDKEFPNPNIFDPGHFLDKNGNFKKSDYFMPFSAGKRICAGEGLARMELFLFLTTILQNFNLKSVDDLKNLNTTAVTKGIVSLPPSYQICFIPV

TK6 [11] = test: Genotoxicity in p53-competent human TK6 cells in presence of S9 fraction by GADD45alpha GFP reporter assay; assay type: toxicity, cell-based
How it was run: (§5)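 GreenScreen GADD45alpha-GFP reporter assay in human cells, run externally.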

[12] = Volume of distribution at steady state in Wistar rat at 1 mg/kg, iv; assay type: ADME, organism-based; conditions: in vivo, read-out: Vdss; how it was run: as §3
Mus musculus [13] = test: Increase in amyloid beta 37 levels in mouse brain at 30 mg/kg, po measured at 0.5 to 24 hrs post dose by ELISA relative to control
[14] = AUClast in Wistar rat at 10 mg/kg, po; assay type: ADME, organism-based; set-up: dose 10 mg/kg, route oral, time 0 - last; conditions: in vivo; how it was run: as §4
Cytochrome P450 2C9 = Cytochrome P450 2C9 (Homo sapiens, UniProt P11712); test: Inhibition of CYP2C9 (unknown origin); assay type: ADME
Sequence of Cytochrome P450 2C9 (P11712 whole entry): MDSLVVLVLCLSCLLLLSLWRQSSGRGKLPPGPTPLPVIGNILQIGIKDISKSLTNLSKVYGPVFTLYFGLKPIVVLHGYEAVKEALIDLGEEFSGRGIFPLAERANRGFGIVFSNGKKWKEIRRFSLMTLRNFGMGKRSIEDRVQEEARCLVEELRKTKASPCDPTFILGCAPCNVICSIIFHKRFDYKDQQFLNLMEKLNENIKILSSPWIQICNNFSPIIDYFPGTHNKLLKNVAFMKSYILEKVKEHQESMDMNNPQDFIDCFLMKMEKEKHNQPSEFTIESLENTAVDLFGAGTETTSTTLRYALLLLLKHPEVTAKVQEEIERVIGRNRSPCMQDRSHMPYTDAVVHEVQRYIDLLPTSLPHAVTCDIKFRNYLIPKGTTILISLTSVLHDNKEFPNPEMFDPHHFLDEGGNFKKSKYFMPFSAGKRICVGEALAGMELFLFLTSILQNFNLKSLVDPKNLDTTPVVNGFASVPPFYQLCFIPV

Mus musculus [15] = test: Decrease in amyloid beta 42 in mouse brain at 30 mg/kg, po administered as single dose after 0.5 to 24 hrs; assay type: functional
Rattus norvegicus [16] = test: Reduction in amyloid beta 42 levels in rat CSF at 30 mg/kg, po measured at 6 hrs post dose by ELISA; assay type: functional; how it was run: as §1
Rattus norvegicus [17] = test: Reduction in amyloid beta 42 levels in rat brain at 30 mg/kg, po measured at 6 hrs post dose by ELISA; assay type: functional; how it was run: as §1
[18] = Efflux ratio of permeability in human Caco2 cells; assay type: ADME, cell-based; conditions: Caco-2
How it was run: (§6)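 Caco-2 monolayer assay; apical-to-basolateral permeability (cm/s) and efflux ratio used to judge P-gp efflux potential.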

[19] = Volume of distribution at steady state in Cynomolgus monkey at 1 mg/kg, iv; assay type: ADME, organism-based, Macaca fascicularis; conditions: in vivo, read-out: Vdss; how it was run: as §3
Mus musculus [20] = test: Increase in amyloid beta 37 levels in mouse brain at 30 mg/kg, po measured at 6 hrs post dose by ELISA relative to control; assay type: functional; how it was run: as §1
[21] = Cytotoxicity against human HepG2 cells assessed as reduction in cell viability by measuring ATP; conditions: read-out: TC50 (the source's name)
[22] = Ratio of drug level in brain to plasma in mouse at 30 mg/kg, po measured at 6 hrs post dose; assay type: ADME, organism-based; conditions: read-out: BPR; how it was run: as §1
Cytochrome P450 2C19 = Cytochrome P450 2C19 (Homo sapiens, UniProt P33261); test: Inhibition of CYP2C19 (unknown origin); assay type: ADME
Sequence of Cytochrome P450 2C19 (P33261 whole entry): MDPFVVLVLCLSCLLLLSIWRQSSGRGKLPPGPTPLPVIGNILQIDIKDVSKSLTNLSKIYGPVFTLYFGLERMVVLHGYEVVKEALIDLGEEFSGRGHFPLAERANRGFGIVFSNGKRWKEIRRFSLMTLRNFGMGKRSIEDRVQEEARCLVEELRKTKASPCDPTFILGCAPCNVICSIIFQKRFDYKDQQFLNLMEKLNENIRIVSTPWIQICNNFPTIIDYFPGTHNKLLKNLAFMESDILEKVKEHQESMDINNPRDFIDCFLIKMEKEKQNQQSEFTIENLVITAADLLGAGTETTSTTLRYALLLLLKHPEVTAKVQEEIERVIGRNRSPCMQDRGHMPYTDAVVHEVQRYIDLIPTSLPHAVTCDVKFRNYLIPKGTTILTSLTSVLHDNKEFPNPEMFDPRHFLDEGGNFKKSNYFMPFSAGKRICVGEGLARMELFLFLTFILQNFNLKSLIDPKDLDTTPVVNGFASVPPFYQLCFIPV

Brain [23] = test: Unbound drug level in rat brain at 30 mg/kg, po measured at 6 hrs post dose; assay type: ADME, organism-based; conditions: in vivo; how it was run: as §1
Mus musculus [24] = test: Decrease in amyloid beta 42 AUC(1 to 24 hrs) in mouse brain at 30 mg/kg, po administered as single dose after 0.5 to 24 hrs; assay type: functional
Cytochrome P450 1A2 = target: T2, Cytochrome P450 1A2 (Homo sapiens, UniProt P05177); test: Inhibition of CYP1A2 (unknown origin); assay type: ADME
T2 sequence (P05177 whole entry): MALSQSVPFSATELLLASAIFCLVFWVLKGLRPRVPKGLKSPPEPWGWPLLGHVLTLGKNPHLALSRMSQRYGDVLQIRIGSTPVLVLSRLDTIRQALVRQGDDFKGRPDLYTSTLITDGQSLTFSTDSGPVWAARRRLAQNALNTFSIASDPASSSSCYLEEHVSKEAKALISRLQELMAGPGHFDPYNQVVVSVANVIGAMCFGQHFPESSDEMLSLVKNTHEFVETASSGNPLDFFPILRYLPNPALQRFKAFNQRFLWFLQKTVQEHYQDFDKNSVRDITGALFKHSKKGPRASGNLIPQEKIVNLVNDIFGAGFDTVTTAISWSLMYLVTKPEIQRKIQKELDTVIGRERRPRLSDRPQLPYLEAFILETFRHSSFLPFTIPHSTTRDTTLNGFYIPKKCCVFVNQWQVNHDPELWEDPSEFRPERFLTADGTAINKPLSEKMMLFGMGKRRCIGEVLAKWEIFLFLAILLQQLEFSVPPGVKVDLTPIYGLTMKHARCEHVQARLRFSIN

[25] = Total drug level in rat brain at 30 mg/kg, po measured at 6 hrs post dose; assay type: ADME, organism-based; conditions: read-out: Drug uptake; how it was run: as §1
TK6 [26] = test: Genotoxicity in p53-competent human TK6 cells in absence of S9 fraction by GADD45alpha GFP reporter assay; assay type: toxicity, cell-based; how it was run: as §5
Rattus norvegicus [27] = test: Increase in amyloid beta 37 levels in rat brain at 30 mg/kg, po measured at 6 hrs post dose by ELISA relative to control; assay type: functional; how it was run: as §1
Cynomolgus monkey [28] = test: AUClast in Cynomolgus monkey at 10 mg/kg, po; assay type: ADME, organism-based, Macaca fascicularis; set-up: dose 10 mg/kg, route oral, time 0 - last; conditions: in vivo; how it was run: as §4
Cytochrome P450 3A4 [29] = target: T3, Cytochrome P450 3A4 (Homo sapiens, UniProt P08684); test: Inhibition of CYP3A4 (unknown origin); assay type: ADME
T3 sequence (P08684 whole entry): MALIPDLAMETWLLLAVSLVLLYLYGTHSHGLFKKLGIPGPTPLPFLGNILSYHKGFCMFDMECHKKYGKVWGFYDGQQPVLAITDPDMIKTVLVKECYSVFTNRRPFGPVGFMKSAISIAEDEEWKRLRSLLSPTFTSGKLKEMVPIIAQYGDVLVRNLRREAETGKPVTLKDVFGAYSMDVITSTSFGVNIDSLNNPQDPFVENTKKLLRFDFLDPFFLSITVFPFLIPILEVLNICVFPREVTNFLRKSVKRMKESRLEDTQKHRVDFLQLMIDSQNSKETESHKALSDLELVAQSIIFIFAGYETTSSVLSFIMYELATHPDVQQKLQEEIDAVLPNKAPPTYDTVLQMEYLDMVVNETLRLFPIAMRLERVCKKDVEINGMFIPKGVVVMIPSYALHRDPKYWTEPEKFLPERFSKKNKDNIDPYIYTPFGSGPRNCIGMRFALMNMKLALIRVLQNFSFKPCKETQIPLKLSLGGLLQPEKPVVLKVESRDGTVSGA

[30] = target: Voltage-gated inwardly rectifying potassium channel KCNH2 (Homo sapiens, UniProt Q12809); test: Inhibition of human ERG by patch clamp assay
Sequence of Voltage-gated inwardly rectifying potassium channel KCNH2 (Q12809 whole entry): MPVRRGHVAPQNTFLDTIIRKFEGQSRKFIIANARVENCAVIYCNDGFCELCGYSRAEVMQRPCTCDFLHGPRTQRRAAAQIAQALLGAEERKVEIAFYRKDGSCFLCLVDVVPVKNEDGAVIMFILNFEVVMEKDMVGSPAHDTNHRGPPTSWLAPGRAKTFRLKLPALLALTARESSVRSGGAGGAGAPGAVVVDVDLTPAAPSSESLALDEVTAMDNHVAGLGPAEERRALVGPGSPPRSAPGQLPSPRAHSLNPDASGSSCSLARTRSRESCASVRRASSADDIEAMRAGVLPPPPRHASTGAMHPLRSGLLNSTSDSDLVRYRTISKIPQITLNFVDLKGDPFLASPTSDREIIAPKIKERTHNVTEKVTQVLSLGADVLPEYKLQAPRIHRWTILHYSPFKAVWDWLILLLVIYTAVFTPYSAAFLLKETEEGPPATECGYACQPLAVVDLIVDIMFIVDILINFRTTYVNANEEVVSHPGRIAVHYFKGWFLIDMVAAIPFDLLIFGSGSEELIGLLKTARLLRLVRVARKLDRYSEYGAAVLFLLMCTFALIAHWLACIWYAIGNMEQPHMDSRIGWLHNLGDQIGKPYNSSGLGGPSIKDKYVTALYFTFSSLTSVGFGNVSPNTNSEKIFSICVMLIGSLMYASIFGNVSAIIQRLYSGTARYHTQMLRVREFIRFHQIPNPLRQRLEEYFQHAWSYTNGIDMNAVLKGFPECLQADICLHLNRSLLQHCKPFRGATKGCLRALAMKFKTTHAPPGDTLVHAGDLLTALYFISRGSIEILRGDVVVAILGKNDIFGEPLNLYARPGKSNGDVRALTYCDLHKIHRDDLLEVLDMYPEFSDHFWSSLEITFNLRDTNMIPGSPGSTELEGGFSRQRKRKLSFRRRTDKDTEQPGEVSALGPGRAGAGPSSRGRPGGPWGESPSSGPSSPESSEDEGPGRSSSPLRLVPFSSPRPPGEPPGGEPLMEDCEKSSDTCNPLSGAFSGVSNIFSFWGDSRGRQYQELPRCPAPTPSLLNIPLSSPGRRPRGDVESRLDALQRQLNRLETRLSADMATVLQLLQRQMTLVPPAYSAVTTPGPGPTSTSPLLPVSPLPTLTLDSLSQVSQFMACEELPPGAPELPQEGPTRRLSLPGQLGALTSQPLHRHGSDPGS
How it was run: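 Functional patch clamp assay of hERG current; IC50 derived.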

[31] = Oral bioavailability in Wistar rat at 10 mg/kg; assay type: ADME, organism-based; conditions: in vivo; how it was run: as §4
Brain [32] = test: Unbound drug level in mouse brain at 30 mg/kg, po measured at 6 hrs post dose; assay type: ADME, organism-based; conditions: in vivo; how it was run: as §1
[33] = Half life in Wistar rat at 1 mg/kg, iv; assay type: ADME, organism-based; conditions: in vivo; how it was run: as §3
[34] = Cmax in Cynomolgus monkey at 10 mg/kg, po; assay type: ADME, organism-based, Macaca fascicularis; set-up: dose 10 mg/kg, route oral; conditions: in vivo; how it was run: as §4
[35] = Permeability from apical to basolateral side in human Caco2 cells; assay type: ADME, cell-based; conditions: Caco-2, read-out: permeability; how it was run: as §6
Cynomolgus monkey [36] = test: Oral bioavailability in Cynomolgus monkey at 10 mg/kg; assay type: ADME, organism-based, Macaca fascicularis; conditions: in vivo; how it was run: as §4
[37] = Clearance in Wistar rat at 1 mg/kg, iv; assay type: ADME, organism-based; conditions: in vivo; how it was run: as §3
Cytochrome P450 3A4 [38] = target: T3, Cytochrome P450 3A4; test: Time dependent inhibition of CYP3A4 (unknown origin) at 5 to 25 uM; assay type: ADME
Cytochrome P450 2D6 = Cytochrome P450 2D6 (Homo sapiens, UniProt P10635); test: Inhibition of CYP2D6 (unknown origin); assay type: ADME
Sequence of Cytochrome P450 2D6 (P10635 whole entry): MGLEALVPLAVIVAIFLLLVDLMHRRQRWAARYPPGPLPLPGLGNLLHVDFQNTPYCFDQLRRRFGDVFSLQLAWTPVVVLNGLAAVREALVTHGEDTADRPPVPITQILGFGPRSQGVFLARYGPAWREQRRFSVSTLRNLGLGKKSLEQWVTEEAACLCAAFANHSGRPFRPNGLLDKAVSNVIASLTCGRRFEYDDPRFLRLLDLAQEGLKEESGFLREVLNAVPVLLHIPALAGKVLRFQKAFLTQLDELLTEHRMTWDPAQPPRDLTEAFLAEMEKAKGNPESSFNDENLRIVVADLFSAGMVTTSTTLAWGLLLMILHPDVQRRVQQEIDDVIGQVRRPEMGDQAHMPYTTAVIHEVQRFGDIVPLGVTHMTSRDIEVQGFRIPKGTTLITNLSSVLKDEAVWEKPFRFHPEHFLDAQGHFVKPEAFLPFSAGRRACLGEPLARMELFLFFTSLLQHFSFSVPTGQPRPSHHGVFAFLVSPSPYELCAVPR

Rattus norvegicus [39] = test: Increase in amyloid beta 37 levels in rat CSF at 30 mg/kg, po measured at 6 hrs post dose by ELISA relative to control; assay type: functional; how it was run: as §1
[40] = Total drug level in mouse brain at 30 mg/kg, po measured at 6 hrs post dose; assay type: ADME, organism-based; conditions: read-out: Drug uptake; how it was run: as §1

EC50 [1]: 0.197 µM
Structure (SMILES): COc1nc(C2=NOC[C@@H]3[C@H](Oc4ccc(F)cc4C)CCCN23)ccc1-n1cnc(C)c1

EC50 [1]: 1.36 µM
Structure (SMILES): COc1nc(C2=NOC[C@H](COc3ccc(F)cc3C)N2)ccc1-c1ocnc1C

EC50 [2]: 0.035 µM
Structure (SMILES): COc1cc(N2CCC(C(=O)N3CCC[C@@H](Oc4ccc(Cl)cc4C(F)(F)F)C3)CC2)ccn1

CL free [4]: 3830 mL/min/kg | EC50 [1]: 0.027 µM
Structure (SMILES): COc1nc(C2=NOC[C@H](COc3ccc(Cl)cc3C(F)(F)F)N2)ccc1-n1cnc(C)c1
Activity (Mus musculus [3]): inactive

Kp at 6 h [6]: 0.6 | CL free [4]: 4251 mL/min/kg | concentration at 6 h [7]: 36 µM | EC50 [1]: 0.015 µM
Structure (SMILES): COc1nc(C2=NOC[C@@H]3[C@H](Oc4ccc(Cl)cc4C(F)(F)F)CCCN23)ccc1-n1cnc(C)c1
inhibition in vivo at 90 mg/kg (Mus musculus [5]): 32%

solubility at 1.5 h [8]: 84 µM (≈ 32.7 µg/mL) | half-life [9]: 1.5 h | Cmax [10]: 7.3 µM | IC50 (Cytochrome P450 2C8): > 25 µM | Vd [12]: 1 L/kg | AUC(0-t) [14]: 67.8 µM·h | IC50 (Cytochrome P450 2C9): 8 µM | efflux ratio [18]: 1.1 | Vd [19]: 0.9 L/kg | Kp at 6 h [22]: 1.5 | IC50 (Cytochrome P450 2C19): 17 µM | Drug uptake(free) (Brain [23]): 156 nM | IC50 (Cytochrome P450 1A2): 3 µM | concentration at 6 h [25]: 13.7 µM | CL free [4]: 84 mL/min/kg | AUClast (Cynomolgus monkey [28]): 8.1 µM·h | IC50 (Cytochrome P450 3A4 [29]): 25 µM | bioavailability [31]: 93% | Drug uptake(free) (Brain [32]): 427 nM | half-life [33]: 2.2 h | Cmax [34]: 11 µM | Papp A→B [35]: 10 ×10⁻⁶ cm/s | F (Cynomolgus monkey [36]): 136% | clearance [37]: 5.8 mL/min/kg | TDI (Cytochrome P450 3A4 [38]): Not Active | IC50 (Cytochrome P450 2D6): 2 µM | concentration at 6 h [40]: 29.8 to 30 µM | EC50 [1]: 0.035 µM
Structure (SMILES): COc1nc(C2=NOC[C@H](c3cc4ccccc4o3)N2)ccc1-n1cnc(C)c1
inhibition in vivo at 30 mg/kg (Mus musculus [3]): 43% | Activity (TK6 [11]): Non-Toxic | fold change (FC) (Mus musculus [13]): 3.1 | Imax (Mus musculus [15]): 45% | inhibition in vivo at 30 mg/kg (Rattus norvegicus [16]): 58% | inhibition in vivo at 30 mg/kg (Rattus norvegicus [17]): 30% | fold change (FC) (Mus musculus [20]): 3.2 | CC50 [21]: > 72 µM | inhibition in vivo at 30 mg/kg (Mus musculus [24]): 34% | Activity (TK6 [26]): Non-Toxic | fold change (FC) (Rattus norvegicus [27]): 2.5 | IC50 [30]: 15 µM | fold change (FC) (Rattus norvegicus [39]): 20
